Screening data from PubChem BioAssay.
S100A4 inh HTS: inhibitors of human S100A4 binding to myosin IIA peptide; P26447; S100A4/TAMRA-MyoIIA peptide fluorescence polarization; inhibition, % at 10.7 µM; actives 0.14% (n = 360,000);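 active = mean inhibition of at least 70% across replicates, with every replicate also reaching that level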
Target sequence (P26447 whole entry, looked up): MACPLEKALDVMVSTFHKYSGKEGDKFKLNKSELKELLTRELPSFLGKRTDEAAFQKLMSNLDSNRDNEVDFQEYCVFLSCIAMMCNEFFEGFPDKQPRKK
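Material: human S100A4 monomer with TAMRA-labelled myosin IIA peptide; buffer or medium: HEPES pH 7.2 with CaCl2, KCl, NaCl, DTT, Triton; compound dosing: one concentration per compound; schedule: 5 min incubation before reading; benchmarks: neutral control DMSO, positive control TFP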
dFosB act: enhances mouse delta FosB homodimer DNA binding. purified delta FosB, TAMRA-CDK5 oligo fluorescence polarization; percent of positive-control signal above neutral wells. activation, % at 25 µM. actives 0.99% (n = 340,000);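 active = mean activation above about 17%, with every replicate also reaching it, limit read from the data, passing the limit was not always enough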
Target sequence (P13346 whole entry, looked up): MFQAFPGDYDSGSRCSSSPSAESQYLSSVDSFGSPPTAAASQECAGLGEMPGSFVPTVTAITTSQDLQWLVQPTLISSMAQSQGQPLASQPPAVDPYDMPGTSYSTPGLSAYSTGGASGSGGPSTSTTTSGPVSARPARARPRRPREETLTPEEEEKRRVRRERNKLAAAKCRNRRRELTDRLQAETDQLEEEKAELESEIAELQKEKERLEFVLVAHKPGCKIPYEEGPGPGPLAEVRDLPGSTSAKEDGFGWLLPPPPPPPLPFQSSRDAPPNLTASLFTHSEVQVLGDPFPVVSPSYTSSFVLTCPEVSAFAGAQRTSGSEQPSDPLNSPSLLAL
CAL PDZ FP-1: CAL PDZ (human) peptide binding inhibition | inhibition, % at 24.9 µM | actives 0.92% (n = 300,000) | Q9HD26 | purified CAL PDZ, TMR-peptide fluorescence polarization, 1 h;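 active = mean inhibition of at least 30% with at least half of replicates also reaching 30%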;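 note: 0% = DMSO neutral control and 100% = excess unlabeled competitor peptide PRC23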
CDK5 p35 inh: inhibitors of human CDK5/p35 kinase; Q00535+Q15078; Recombinant CDK5/p35, ADP-Glo luminescence, 60 min; inhibition, % at 10 µM; actives 0.01% (n = 330,000); AID 488839;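 active = highest replicate inhibition of at least 50% and at least 75% of replicates reaching 50%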;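 note: plate controls were DMSO neutral control for no effect and GW8510 at 10 µM for full effect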
CAL PDZ FP-2: inhibitors of human CAL PDZ peptide binding | Q9HD26 | purified CAL PDZ, TMR-peptide fluorescence polarization, 1 h | inhibition, % at 20 µM | actives 0.02% (n = 330,000) | AID 504414;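 active = highest replicate inhibition of at least 40%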;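 note: plate controls were DMSO neutral control wells for no effect and unlabeled competitor peptide control wells for full effect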
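Control set: unlabelled peptide and DMSO controls / Material: purified CerCALP PDZ construct / Timing: 1 h incubation at room temperature before polarization reading / Doses: 20 µM, one dose / Detection: fluorescence polarization (mP)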
C2C12 statin: protects C2C12 myotubes from simvastatin toxicity | actives 0.78% (n = 330,000) | rescue of ATP level, % at 7.49 µM | AID 602340 | ATP luminescence, 48 h; scaled: DMSO 0, geranylgeraniol control 100;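 active = mean ATP rescue above about 67%, or every replicate alone reaching that limit, limit read from the data, passing the limit was not always enough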;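 note: myotubes were challenged with 10 µM simvastatin during compound exposure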
An asterisk follows results filed as active. Sampled rows, rich in hits. Any-hit rate of the full collection: about 2%.

`Cn1cnnc1SCC(=O)Nc1ccc(Br)cc1F` gave dFosB act 1.8, CAL PDZ FP-1 -3.2, CDK5 p35 inh 0.5 and C2C12 statin 70.8*.
COc1cc2c(cc1OC)-c1cc(Nc3cccc(F)c3)nc(=O)n1CC2 was read as S100A4 inh HTS -1.3, dFosB act -21.3, CAL PDZ FP-1 2.1, CDK5 p35 inh -0.4, CAL PDZ FP-2 -0.6 and C2C12 statin -9.7.
O=C(Cn1cc([N+](=O)[O-])cn1)NCc1ccccc1 was read as S100A4 inh HTS -1.7, dFosB act -0.3, CAL PDZ FP-1 42.7*, CDK5 p35 inh 0.5, CAL PDZ FP-2 0.0 and C2C12 statin 9.5.
`CCC(=O)c1ccc(OCC(=O)OCC(=O)c2cc(C)n(CC3CCCO3)c2C)cc1` (stereo unspecified) gave S100A4 inh HTS 2.5, dFosB act -2.4, CAL PDZ FP-1 -1.6, CDK5 p35 inh 0.3, CAL PDZ FP-2 0.6 and C2C12 statin -3.4.
Cc1cccc(CS(=O)(=O)Cc2ccc(C(=O)O)o2)c1 was read as dFosB act 7.3, CAL PDZ FP-1 74.6*, CDK5 p35 inh 1.4, CAL PDZ FP-2 -1.3 and C2C12 statin -4.6.
N#Cc1ccc(CSc2nnc(Nc3ccccc3)s2)cc1 was read as dFosB act 2.4, CAL PDZ FP-1 -10.1, CDK5 p35 inh -0.4, CAL PDZ FP-2 -1.1 and C2C12 statin 25.4.
Screening CCN1CCN(c2nc3sc4c(c3c3ncnn23)CC(C)CC4)CC1 (stereo unspecified) returned dFosB act 15.0, CAL PDZ FP-1 -0.8, CDK5 p35 inh 0.9, CAL PDZ FP-2 -0.3 and C2C12 statin 126.2*.
Screening COc1cnc(-c2ccccn2)nc1Sc1ccc(Cl)cc1 returned dFosB act -8.7, CAL PDZ FP-1 -2.2, CDK5 p35 inh -0.7, CAL PDZ FP-2 -0.2 and C2C12 statin -2.6.
For CCOc1ccccc1-c1c2cc(O)c(=O)cc-2oc2cc(O)c(O)cc12 the results were dFosB act 51.3*, CAL PDZ FP-1 42.5*, CDK5 p35 inh 6.9 and CAL PDZ FP-2 126.3*.
For CN(C)c1ccc(/C=N\Nc2nc(-c3ccccc3)cc(=O)[nH]2)cc1 the results were S100A4 inh HTS -0.1, dFosB act 13.1, CAL PDZ FP-1 70.6*, CDK5 p35 inh 0.3 and CAL PDZ FP-2 1.1.
O=C(Cn1cnc2c(cnn2-c2ccccc2)c1=O)OCc1ccccc1 was read as dFosB act 6.4, CAL PDZ FP-1 -4.0, CDK5 p35 inh -0.5, CAL PDZ FP-2 -1.2 and C2C12 statin -10.0.
`Brc1ccc(-c2noc(C3CCCCC3)n2)cc1` gave S100A4 inh HTS -2.1, dFosB act 4.9, CAL PDZ FP-1 107.3*, CDK5 p35 inh -1.4 and CAL PDZ FP-2 -1.5.
`Cc1cc2cc(CNC(=O)c3ccc(S(=O)(=O)N4CCCC4)cc3)ccc2n1C` gave S100A4 inh HTS 121.4*, dFosB act -8.2, CAL PDZ FP-1 4.9, CDK5 p35 inh 1.9, CAL PDZ FP-2 0.8 and C2C12 statin 5.0.
Cc1ccc(S(=O)(=O)CCC(=O)Nc2cccc(Cl)c2)cc1 was read as S100A4 inh HTS -4.7, dFosB act -4.2, CAL PDZ FP-1 -2.5, CDK5 p35 inh -0.5, CAL PDZ FP-2 -0.9 and C2C12 statin 107.8*.
`CNC[C@H]1Oc2c(NC(=O)Nc3ccc(C(F)(F)F)cc3)cccc2C(=O)N([C@@H](C)CO)C[C@H]1C` gave S100A4 inh HTS 93.3* and C2C12 statin -57.7.
Screening O=C(/C=C/c1ccco1)Nc1ccc2c(c1)OCO2 returned S100A4 inh HTS -5.5, dFosB act -6.3, CAL PDZ FP-1 60.0* and CDK5 p35 inh 0.0.
Screening O=C(Nc1ccccc1F)N1C[C@@H]2[C@H](c3ccccc31)[C@@H](CO)N2C(=O)C1CCCC1 returned S100A4 inh HTS 129.5* and C2C12 statin 2.0.
C[C@@H]1CN([C@H](C)CO)C(=O)Cc2cc(NS(=O)(=O)c3cn(C)cn3)ccc2O[C@@H]1CN(C)Cc1ccc(-c2ccccc2)cc1 was read as S100A4 inh HTS 4.6 and C2C12 statin 82.0*.
O=C(COc1ccc(Cl)cc1)N1CCN(c2ccc([N+](=O)[O-])c(N3CCCCC3)c2)CC1 was read as S100A4 inh HTS 1.2, dFosB act -8.6, CAL PDZ FP-1 -1.4, CDK5 p35 inh 0.5, CAL PDZ FP-2 -1.6 and C2C12 statin 1.4.
For CCN(C(=O)COC(=O)c1ccccc1O)c1nc2ccccc2s1 the results were S100A4 inh HTS 1.2, dFosB act 0.9, CAL PDZ FP-1 -0.6, CDK5 p35 inh 0.9, CAL PDZ FP-2 -0.6 and C2C12 statin 2.2.
`Cc1cccn2c(=O)c(/C=N/O)c(NCc3ccccc3)nc12` gave S100A4 inh HTS -2.0, dFosB act 2.6, CAL PDZ FP-1 4.9, CDK5 p35 inh -0.5 and CAL PDZ FP-2 -1.2.
For Cc1ccc(Sc2nc3c(c(=O)[nH]c(=O)n3C)n2CCc2ccccc2)cc1 the results were S100A4 inh HTS -0.9, dFosB act 2.8, CAL PDZ FP-1 -2.4, CDK5 p35 inh -0.4, CAL PDZ FP-2 -1.1 and C2C12 statin -75.2.
`O=c1[nH]c2ccc(S(=O)(=O)N3CCC(Cc4ccccc4)CC3)cc2o1` gave dFosB act 2.2, CAL PDZ FP-1 0.2, CDK5 p35 inh -1.4, CAL PDZ FP-2 -0.8 and C2C12 statin 8.2.
For C[C@H](CO)N1C[C@H](C)[C@H](CN(C)S(=O)(=O)c2cccs2)Oc2ccc(NC(=O)CCN3CCOCC3)cc2CC1=O the results were S100A4 inh HTS 5.7 and C2C12 statin 8.1.
`COc1cccc(Oc2coc3cc(OC(=O)N4CCOCC4)ccc3c2=O)c1` gave S100A4 inh HTS -2.8, dFosB act -17.1, CAL PDZ FP-1 0.2, CDK5 p35 inh -2.0 and CAL PDZ FP-2 -1.0.
COCCNC(=O)C(=O)NCCN1CCNCC1 was read as S100A4 inh HTS 11.4, dFosB act 5.3, CAL PDZ FP-1 87.6*, CDK5 p35 inh 0.0 and CAL PDZ FP-2 0.0.
COc1ccc(C)cc1Nc1nc(-c2c[nH]c3ccccc23)cs1 was read as S100A4 inh HTS -9.1, dFosB act 26.8*, CAL PDZ FP-1 -4.2, CDK5 p35 inh 0.3 and CAL PDZ FP-2 -0.2.
`CCOC(=O)C1=C(C)N[C@@]2(O)c3ccccc3C(=O)[C@@]12O` gave S100A4 inh HTS 7.9, dFosB act -5.4, CAL PDZ FP-1 -0.6, CDK5 p35 inh -0.7, CAL PDZ FP-2 -3.3 and C2C12 statin 129.7*.
